Reference: ChEMBL document CHEMBL1136753, “Optimization of 2-phenylaminoimidazo[4,5-h]isoquinolin-9-ones: orally active inhibitors of lck kinase” (J Med Chem, 2003)
pEC50, pIC50: −log10 of the molar value.

Columns and labels:
[1] = biological target: Vascular endothelial growth factor receptor (Homo sapiens, UniProt P17948+P35916+P35968); experiment: Inhibition of Vascular endothelial growth factor receptor; type: protein assay
Procedure, shortened: (§1)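 DELFIA tyrosine kinase assay on neutravidin-coated plates. Substrate is biotinylated poly-Glu₄-Tyr₁, with ATP at or below Km. Compounds are tested in 10-point dose response. After 45 min at room temperature, Eu-labelled anti-phosphotyrosine is added and time-resolved fluorescence is read (ex 360/em 620 nm). IC₅₀ is the mean of ≥2 determinations in duplicate.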

[2] = biological target: Inhibitor of nuclear factor kappa-B kinase subunit alpha (Homo sapiens, UniProt O15111); experiment: Inhibition of IKK alpha kinase
Inhibitor of nuclear factor kappa-B kinase subunit alpha, sequence (O15111 whole entry): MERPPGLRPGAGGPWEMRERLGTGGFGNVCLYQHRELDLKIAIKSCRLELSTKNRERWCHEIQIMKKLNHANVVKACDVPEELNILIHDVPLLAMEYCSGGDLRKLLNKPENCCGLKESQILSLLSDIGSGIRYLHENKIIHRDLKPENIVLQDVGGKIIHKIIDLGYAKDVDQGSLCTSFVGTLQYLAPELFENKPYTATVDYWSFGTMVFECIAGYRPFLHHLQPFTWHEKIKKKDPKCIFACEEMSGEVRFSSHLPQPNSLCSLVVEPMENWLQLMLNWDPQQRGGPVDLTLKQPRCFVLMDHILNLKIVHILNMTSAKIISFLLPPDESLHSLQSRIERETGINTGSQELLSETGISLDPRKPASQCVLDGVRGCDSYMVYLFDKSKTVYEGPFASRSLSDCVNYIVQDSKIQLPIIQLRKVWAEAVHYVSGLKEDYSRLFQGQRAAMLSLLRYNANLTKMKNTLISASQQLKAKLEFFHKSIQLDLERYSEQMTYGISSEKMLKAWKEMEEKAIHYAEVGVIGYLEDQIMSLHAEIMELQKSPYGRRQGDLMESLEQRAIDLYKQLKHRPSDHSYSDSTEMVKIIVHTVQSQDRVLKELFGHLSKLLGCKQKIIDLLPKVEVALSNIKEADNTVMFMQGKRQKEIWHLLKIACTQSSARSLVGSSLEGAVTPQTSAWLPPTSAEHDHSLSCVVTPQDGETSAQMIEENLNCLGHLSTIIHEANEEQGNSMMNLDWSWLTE
Procedure, shortened: (§2)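 Serine/threonine kinase panel run through the Dundee consortium with ATP at 100 µM. IC₅₀ values are reported.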

[3] = tissue or blood; type: functional, tissue-based; conditions: Homo sapiens
[4] = biological target: Serine/threonine-protein kinase Sgk1 (Homo sapiens, UniProt O00141); experiment: Inhibition of Serum/glucocorticoid regulated kinase; procedure, shortened: as §2
[5] = biological target: Ribosomal protein S6 kinase (P70S6K) (Homo sapiens, UniProt P23443+Q9UBS0); experiment: Inhibition of Ribosomal protein S6 kinase (P70S6K kinase); type: protein-complex assay; procedure, shortened: as §2
[6] = biological target: Casein kinase II (Homo sapiens, UniProt P19784+P67870+P68400); experiment: Inhibition of Casein kinase II; type: protein-complex assay; procedure, shortened: as §2
[7] = system: Jurkat; experiment: Inhibition of Calcium release in jurkat cells; type: functional, cell-based; conditions: Homo sapiens
Procedure, shortened: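 Jurkat cells loaded with Fluo-3, washed in HBSS with 1 mM CaCl₂, 1 mM MgCl₂, 10 mM HEPES, 2 mM probenecid, 1% FBS, pH 7.4. Final 3 × 10⁵ cells/mL. Compound added for 15 min at room temperature, then anti-CD3 (clone X35, final 0.25 µg/mL). FLIPR fluorescence followed for 13 min. Peak minus baseline plotted against concentration gives EC₅₀. Mean of two or more experiments in duplicate ± SD.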

[8] = biological target: Mitogen-activated protein kinase; ERK1/ERK2 (Homo sapiens, UniProt P27361+P28482); experiment: Inhibition of Mitogen-activated protein kinase; type: protein assay; procedure, shortened: as §2
[9] = biological target: Cyclin-dependent kinase 4 (Homo sapiens, UniProt P11802); experiment: Inhibition of Cyclin-dependent kinase 4; procedure, shortened: as §2
[10] = biological target: MAP kinase-activated protein kinase 5 (Homo sapiens, UniProt Q8IW41); experiment: Inhibition of Protein kinase PRAK
MAP kinase-activated protein kinase 5, sequence (Q8IW41 whole entry): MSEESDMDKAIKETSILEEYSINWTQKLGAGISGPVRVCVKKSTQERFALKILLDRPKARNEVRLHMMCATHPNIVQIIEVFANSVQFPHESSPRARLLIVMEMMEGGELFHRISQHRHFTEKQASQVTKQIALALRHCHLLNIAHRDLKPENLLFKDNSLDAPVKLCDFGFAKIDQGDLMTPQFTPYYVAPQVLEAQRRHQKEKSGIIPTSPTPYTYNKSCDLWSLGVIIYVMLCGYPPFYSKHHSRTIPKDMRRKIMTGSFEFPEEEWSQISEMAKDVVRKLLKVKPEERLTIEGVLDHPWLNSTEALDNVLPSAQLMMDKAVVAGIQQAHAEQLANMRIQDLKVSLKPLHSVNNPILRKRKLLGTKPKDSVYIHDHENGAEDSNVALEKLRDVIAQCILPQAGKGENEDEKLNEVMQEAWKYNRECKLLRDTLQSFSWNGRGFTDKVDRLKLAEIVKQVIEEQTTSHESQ
Procedure, shortened: (§3)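 Run externally by the Dundee consortium kinase panel with 100 µM ATP. IC50 values in µM.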

[11] = biological target: Glycogen synthase kinase-3 beta (Homo sapiens, UniProt P49841); experiment: Inhibition of Glycogen synthase kinase-3 beta; procedure, shortened: as §2
[12] = biological target: Serine/threonine-protein kinase Chk1 (Homo sapiens, UniProt O14757); experiment: Inhibition of Serine/threonine-protein kinase Chk1; procedure, shortened: as §3
Serine/threonine-protein kinase Chk1, sequence (O14757 whole entry): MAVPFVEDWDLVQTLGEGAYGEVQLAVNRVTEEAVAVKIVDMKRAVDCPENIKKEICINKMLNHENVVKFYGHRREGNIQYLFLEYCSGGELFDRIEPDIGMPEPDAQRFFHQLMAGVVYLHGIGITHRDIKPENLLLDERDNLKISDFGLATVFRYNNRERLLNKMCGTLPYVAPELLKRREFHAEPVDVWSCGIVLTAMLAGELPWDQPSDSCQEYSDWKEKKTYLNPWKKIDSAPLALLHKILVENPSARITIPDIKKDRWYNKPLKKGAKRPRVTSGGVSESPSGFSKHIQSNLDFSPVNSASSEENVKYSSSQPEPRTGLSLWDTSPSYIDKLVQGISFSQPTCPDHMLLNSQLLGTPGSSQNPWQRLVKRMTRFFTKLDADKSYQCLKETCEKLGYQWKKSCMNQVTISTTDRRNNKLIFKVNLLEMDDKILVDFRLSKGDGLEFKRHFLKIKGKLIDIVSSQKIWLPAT

[13] = biological target: Tyrosine-protein kinase SYK (Homo sapiens, UniProt P43405); experiment: Inhibition of Syk protein tyrosine kinase; procedure, shortened: as §1
[14] = biological target: Tyrosine-protein kinase CSK (Homo sapiens) (UniProt P41240); experiment: Inhibition of Csk tyrosine kinase; conditions: concentration not given here
Tyrosine-protein kinase CSK (Homo sapiens), sequence (P41240 2-450 limits assumed): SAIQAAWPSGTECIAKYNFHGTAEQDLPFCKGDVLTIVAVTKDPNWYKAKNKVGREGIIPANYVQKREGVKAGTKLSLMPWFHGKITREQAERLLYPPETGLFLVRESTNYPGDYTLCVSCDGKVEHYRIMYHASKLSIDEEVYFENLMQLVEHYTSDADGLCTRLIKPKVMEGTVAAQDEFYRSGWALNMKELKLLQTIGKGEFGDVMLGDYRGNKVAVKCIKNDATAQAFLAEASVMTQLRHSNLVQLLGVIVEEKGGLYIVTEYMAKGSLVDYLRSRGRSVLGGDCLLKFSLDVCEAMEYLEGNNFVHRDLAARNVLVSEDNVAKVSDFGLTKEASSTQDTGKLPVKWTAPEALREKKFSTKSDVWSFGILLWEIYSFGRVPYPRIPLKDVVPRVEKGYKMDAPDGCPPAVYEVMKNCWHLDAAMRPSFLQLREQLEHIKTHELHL
Procedure, shortened: (§4)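 DELFIA tyrosine kinase assay: enzyme at 0.8 nM final, biotin-poly-Glu₄-Tyr₁ substrate, 1 µM final ATP. Ten-point dilutions from 1 µg/mL final, 45 min at room temperature. Phosphotyrosine read by Eu-anti-phosphotyrosine time-resolved fluorescence. IC₅₀ is the mean of two or more determinations in duplicate.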

[15] = biological target: Tyrosine-protein kinase ZAP-70 (Homo sapiens, UniProt P43403); experiment: Inhibition of Zeta-chain (TCR) associated protein kinase 70 kDa (ZAP-70)
Procedure, shortened: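 Kinase-panel IC50 with ATP at or below the Km of each listed kinase. Each value is the mean of two or more separate determinations, each in duplicate.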

[16] = biological target: Hepatocyte growth factor receptor (Homo sapiens, UniProt P08581); experiment: Inhibition of Hepatocyte growth factor receptor; type: cell-based; procedure, shortened: as §1
[17] = biological target: Tyrosine-protein kinase ITK/TSK (Homo sapiens, UniProt Q08881); experiment: Inhibition of IL-2-inducible T-cell kinase (Itk kinase) was measured using DELFIA (dissociation enhanced lanthanide fluoroimmunoassay); procedure, shortened: as §1
[18] = biological target: AMP-activated protein kinase, AMPK; experiment: Inhibition of AMP-activated Protein Kinase; type: protein-complex assay; procedure, shortened: as §2
[19] = biological target: Cyclin-dependent kinase 2 (Homo sapiens, UniProt P24941); experiment: Inhibition of Cyclin-dependent kinase 2; procedure, shortened: as §2
[20] = biological target: Protein kinase C (PKC); experiment: Inhibition of Protein kinase C; type: protein assay; procedure, shortened: as §2
[21] = biological target: c-Jun N-terminal kinase, JNK (Homo sapiens, UniProt P45983+P53779+P45984); experiment: Inhibition of c-Jun N-terminal kinase; type: protein assay; procedure, shortened: as §2
[22] = biological target: Inhibitor of nuclear factor kappa-B kinase subunit beta (Homo sapiens, UniProt O14920); experiment: Inhibition of IKK beta kinase; procedure, shortened: as §2
Inhibitor of nuclear factor kappa-B kinase subunit beta, sequence (O14920 whole entry): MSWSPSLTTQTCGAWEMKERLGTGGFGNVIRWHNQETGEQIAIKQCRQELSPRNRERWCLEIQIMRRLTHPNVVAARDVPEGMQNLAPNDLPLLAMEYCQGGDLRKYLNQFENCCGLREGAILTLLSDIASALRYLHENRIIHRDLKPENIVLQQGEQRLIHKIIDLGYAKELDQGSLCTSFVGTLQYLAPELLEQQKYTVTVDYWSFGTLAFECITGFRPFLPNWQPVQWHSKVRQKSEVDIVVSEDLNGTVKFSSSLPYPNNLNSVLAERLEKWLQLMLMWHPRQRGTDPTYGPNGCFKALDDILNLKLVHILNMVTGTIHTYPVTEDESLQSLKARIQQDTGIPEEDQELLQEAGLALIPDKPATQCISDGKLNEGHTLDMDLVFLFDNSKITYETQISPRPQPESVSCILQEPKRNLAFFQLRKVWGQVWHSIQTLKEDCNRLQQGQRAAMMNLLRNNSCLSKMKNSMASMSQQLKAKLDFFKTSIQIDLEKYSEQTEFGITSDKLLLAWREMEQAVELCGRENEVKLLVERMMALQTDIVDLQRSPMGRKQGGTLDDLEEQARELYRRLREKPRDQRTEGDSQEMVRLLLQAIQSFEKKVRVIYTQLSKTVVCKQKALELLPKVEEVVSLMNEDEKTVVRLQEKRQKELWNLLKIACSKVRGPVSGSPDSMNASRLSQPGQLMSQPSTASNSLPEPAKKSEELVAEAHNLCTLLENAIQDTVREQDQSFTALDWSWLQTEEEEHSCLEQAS

[23] = biological target: Receptor tyrosine-protein kinase erbB-2 (Homo sapiens, UniProt P04626); experiment: Inhibition of Protein kinase HER-2; procedure, shortened: as §1
[24] = biological target: Rho-associated protein kinase 2 (Homo sapiens, UniProt O75116); experiment: Inhibition of Protein kinase ROCK2; procedure, shortened: as §2
[25] = Inhibition of PHK phosphorylase kinase
[26] = biological target: MAP kinase-activated protein kinase 2 (Homo sapiens, UniProt P49137); experiment: Inhibition of MAP kinase-activated protein kinase 1b/MAP kinase-activated protein kinase 2; procedure, shortened: as §2
MAP kinase-activated protein kinase 2, sequence (P49137 whole entry): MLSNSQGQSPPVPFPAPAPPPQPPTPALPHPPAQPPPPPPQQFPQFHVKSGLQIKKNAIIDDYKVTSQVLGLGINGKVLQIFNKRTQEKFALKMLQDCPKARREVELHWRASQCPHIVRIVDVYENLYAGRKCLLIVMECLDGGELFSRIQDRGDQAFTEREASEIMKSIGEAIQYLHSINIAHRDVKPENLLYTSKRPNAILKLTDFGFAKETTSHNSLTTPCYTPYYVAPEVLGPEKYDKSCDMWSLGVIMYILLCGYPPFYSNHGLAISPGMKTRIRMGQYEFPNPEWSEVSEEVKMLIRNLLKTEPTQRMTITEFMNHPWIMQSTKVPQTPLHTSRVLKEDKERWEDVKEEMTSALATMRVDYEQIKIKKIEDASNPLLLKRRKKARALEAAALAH

[27] = biological target: RAC-alpha serine/threonine-protein kinase (Homo sapiens, UniProt P31749); experiment: Inhibition of Protein kinase B alpha; procedure, shortened: as §2
RAC-alpha serine/threonine-protein kinase, sequence (P31749 whole entry): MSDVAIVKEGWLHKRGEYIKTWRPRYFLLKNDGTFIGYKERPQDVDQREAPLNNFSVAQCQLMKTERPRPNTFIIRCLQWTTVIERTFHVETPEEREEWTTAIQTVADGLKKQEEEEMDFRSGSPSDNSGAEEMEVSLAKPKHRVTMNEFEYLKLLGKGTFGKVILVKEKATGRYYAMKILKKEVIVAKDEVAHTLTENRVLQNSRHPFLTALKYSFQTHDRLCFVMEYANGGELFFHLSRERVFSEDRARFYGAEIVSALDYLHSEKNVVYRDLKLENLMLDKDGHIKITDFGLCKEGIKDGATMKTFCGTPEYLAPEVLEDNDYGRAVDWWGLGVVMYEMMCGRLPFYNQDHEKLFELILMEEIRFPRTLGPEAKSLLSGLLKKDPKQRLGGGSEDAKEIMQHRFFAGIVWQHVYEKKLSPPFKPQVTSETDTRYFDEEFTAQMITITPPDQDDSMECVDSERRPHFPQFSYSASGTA

[28] = biological target: 3-phosphoinositide-dependent protein kinase 1 (Homo sapiens, UniProt O15530); experiment: Inhibition of Phospho-inositide dependent kinase 1 (PDK1); procedure, shortened: as §2
3-phosphoinositide-dependent protein kinase 1, sequence (O15530 whole entry): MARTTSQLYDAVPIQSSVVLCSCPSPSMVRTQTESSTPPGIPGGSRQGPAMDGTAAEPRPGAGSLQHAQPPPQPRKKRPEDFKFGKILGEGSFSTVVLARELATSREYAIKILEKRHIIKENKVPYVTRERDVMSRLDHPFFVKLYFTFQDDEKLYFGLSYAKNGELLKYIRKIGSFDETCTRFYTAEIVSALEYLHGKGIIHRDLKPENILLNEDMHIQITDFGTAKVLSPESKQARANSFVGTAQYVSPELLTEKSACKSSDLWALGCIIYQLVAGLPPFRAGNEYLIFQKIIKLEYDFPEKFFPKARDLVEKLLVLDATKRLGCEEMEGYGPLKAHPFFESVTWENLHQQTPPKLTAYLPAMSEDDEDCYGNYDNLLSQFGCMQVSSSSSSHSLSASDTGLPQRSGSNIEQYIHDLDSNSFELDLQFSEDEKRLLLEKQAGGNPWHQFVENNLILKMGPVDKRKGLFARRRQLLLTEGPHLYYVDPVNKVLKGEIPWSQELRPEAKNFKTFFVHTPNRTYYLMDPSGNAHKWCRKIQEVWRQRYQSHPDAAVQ

[29] = biological target: Tyrosine-protein kinase Lyn (Homo sapiens, UniProt P07948); experiment: Inhibition of Protein tyrosine kinase Lyn; procedure, shortened: as §1
[30] = biological target: Proto-oncogene tyrosine-protein kinase Src (Homo sapiens, UniProt P12931); experiment: Inhibition of Src protein tyrosine kinase; procedure, shortened: as §1
Proto-oncogene tyrosine-protein kinase Src, sequence (P12931 2-536 limits assumed): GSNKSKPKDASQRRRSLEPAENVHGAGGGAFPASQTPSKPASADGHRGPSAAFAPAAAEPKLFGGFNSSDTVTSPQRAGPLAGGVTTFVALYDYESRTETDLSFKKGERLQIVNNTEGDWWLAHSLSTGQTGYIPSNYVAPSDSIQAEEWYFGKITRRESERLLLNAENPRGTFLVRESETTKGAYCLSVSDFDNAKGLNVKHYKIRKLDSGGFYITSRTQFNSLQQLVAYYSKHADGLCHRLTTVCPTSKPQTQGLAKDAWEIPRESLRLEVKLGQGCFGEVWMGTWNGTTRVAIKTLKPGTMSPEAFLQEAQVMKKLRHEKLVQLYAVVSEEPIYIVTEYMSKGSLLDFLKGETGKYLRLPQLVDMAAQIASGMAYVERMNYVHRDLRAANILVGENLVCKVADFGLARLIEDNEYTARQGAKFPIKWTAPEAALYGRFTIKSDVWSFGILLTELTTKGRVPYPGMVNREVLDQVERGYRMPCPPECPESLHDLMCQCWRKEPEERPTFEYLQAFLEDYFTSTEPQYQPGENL

[31] = biological target: Insulin receptor (Homo sapiens, UniProt P06213); experiment: Inhibition of Insulin receptor; procedure, shortened: as §1
[32] = Inhibition of Insulin-like growth factor receptor; procedure, shortened: as §4
[33] = Inhibition of Platelet-derived growth factor receptor; procedure, shortened: as §4
[34] = Inhibition of Calcium/calmodulin-dependent protein kinase
[35] = biological target: Ribosomal protein S6 kinase alpha-5 (Homo sapiens, UniProt O75582); experiment: Inhibition of MSK-1 kinase; procedure, shortened: as §3
[36] = species on record: Homo sapiens; experiment: Inhibition of IL-2 production in human whole blood; type: functional
[37] = biological target: cAMP-dependent protein kinase (PKA) (Homo sapiens, UniProt P22694+P17612+P22612); experiment: Inhibition of Protein kinase A (PKA); type: protein assay; procedure, shortened: as §2

CCN(CC)C/C=C/c1nc(O)c2c(ccc3nc(Nc4c(Cl)cccc4Cl)n(C)c32)c1C
IC50 [1]: > 100 µM
pIC50 [2]: 4.30
pEC50 [3]: 6.89
pIC50 [4]: < 6.00
pIC50 [5]: < 6.00
pIC50 [6]: < 6.00
pEC50 [7]: 8.15
IC50 [8]: > 30 µM
pIC50 [9]: < 4.00
pIC50 [10]: < 6.00
pIC50 [11]: < 6.00
pIC50 [12]: < 6.00
pIC50 [13]: < 4.40
inhibition [14]: 87%
pIC50 [15]: 6.40
pIC50 [16]: < 4.00
pIC50 [17]: < 5.00
pIC50 [18]: < 6.00
pIC50 [19]: < 6.00
IC50 [20]: > 300 µM
IC50 [21]: > 1 µM
pIC50 [22]: 4.30
pIC50 [23]: < 5.00
pIC50 [24]: < 6.00
pIC50 [25]: < 6.00
pIC50 [26]: < 6.00
pIC50 [27]: < 6.00
pIC50 [28]: < 6.00
pIC50 [29]: 8.70
pIC50 [30]: 9.70
pIC50 [31]: < 4.00
pIC50 [32]: < 4.00
pIC50 [33]: 8.10
pIC50 [34]: < 4.00
pIC50 [35]: < 6.00
pEC50 [36]: 5.74
IC50 [37]: > 100 µM
